ROMK primary: modulates human ROMK potassium channel activity. Tet-inducible ROMK, thallium flux fluorescence; actives lie on both sides. P48048. B-score at 10 µM. 130,000 tested, 2% active. AID 1918;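 active = signal ratio slope over the read window, or its plate-corrected B-score, at least 3 SD from the plate mean, either direction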;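 note: B-score of the F/F0 ratio slope over 7 to 12 s after thallium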
Target sequence (P48048 whole entry, looked up): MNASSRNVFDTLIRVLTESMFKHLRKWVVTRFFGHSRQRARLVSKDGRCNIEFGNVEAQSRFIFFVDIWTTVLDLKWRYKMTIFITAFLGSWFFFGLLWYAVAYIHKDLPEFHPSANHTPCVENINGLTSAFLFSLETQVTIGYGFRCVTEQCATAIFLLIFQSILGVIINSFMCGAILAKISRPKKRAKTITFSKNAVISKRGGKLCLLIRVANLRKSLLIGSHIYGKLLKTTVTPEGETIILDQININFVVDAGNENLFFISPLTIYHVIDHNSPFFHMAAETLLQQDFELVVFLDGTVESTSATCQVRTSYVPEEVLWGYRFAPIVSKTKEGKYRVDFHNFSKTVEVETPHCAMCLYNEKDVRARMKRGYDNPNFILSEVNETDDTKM
Calb biofilm kill: mixture kills Candida albicans biofilm cells. AID 1242. C. albicans biofilm persisters + clotrimazole, fluorescence viability; primary screen in compound mixtures of four per well. 120,000 tested, 0.02% active. inhibition, % at 7.6 µM;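 active = inhibition above 30.3% in the primary screen of four-compound pools, then above 30% when the compound was retested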;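 note: compounds exposed to preformed 24 h biofilms for 48 h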
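Assay system: C. albicans biofilms / Medium: RPMI/MOPS medium, pH 7.0 / Schedule: biofilm formation 24 h, compound exposure 48 h, 37 °C / Measured by: Alamar Blue fluorescence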
A number is an active result; – = inactive; · = no result shown. Shown is part of a subset that was picked to be rich in hits.

SMILES | ROMK primary | Calb biofilm kill
CC(=O)Nc1ccccc1O | · | –
CN(C)c1ccc(/C=C/c2ccc3ccccc3[n+]2C)cc1 | · | 34
O=C(NC(=S)N1CCN(Cc2ccc3c(c2)OCO3)CC1)c1cccc(Br)c1 | 4.89 | –
CSC(=S)N/N=C(\C)c1ccccc1 | 10.5 | –
FC(F)Oc1ccc(NC(=S)N2CCc3ccccc32)cc1 | · | –
O=C(O)c1ccc(COc2ccc3ccccc3c2/C=C2/NC(=O)N(c3ccccc3)C2=O)cc1 | – | ·
CCc1ccc(C2C(C#N)=C(N)SC(N)=C2C#N)cc1 | -4.2 | ·
O=C(/C=C/c1ccc(Br)o1)Nc1nnc(C2CC2)s1 | · | –
Nc1c(C(=O)NCC2CCCO2)sc2nc3c(c(-c4ccco4)c12)CC/C3=C\c1ccco1 (configuration not stated) | · | –
CC(=O)N1CCN(c2c(F)c(F)c(C(F)(F)F)c(F)c2F)CC1 | – | 62
CCN(C(=S)NC(=O)c1ccccc1Br)C1CCCCC1 | 6.9 | –
CC(=O)N1CCN(c2nc(CC(C)C)c3c(c2C#N)CCC3)CC1 | – | ·
O=[N+]([O-])c1ccc(N/N=C/c2sc(N3CCOCC3)nc2-c2ccccc2)c(S(=O)(=O)Nc2ccccc2Cl)c1 | -5 | –
Cc1noc(C)c1CSc1nc2ccccc2nc1NS(=O)(=O)c1ccc(Cl)cc1 | -3.13 | ·
COCCN1C(=O)/C(=C/c2ccc(N3CCCC3)cc2)SC1=S | -3.49 | –
COc1ccc(NC(=O)C/C(C)=N/NC(=O)C(=O)NC2CCCCC2)c(OC)c1 | · | –
Cc1ccc(F)c(NC(=O)/C(C#N)=C(\O)c2ccc(C(C)(C)C)cc2)c1 | 5.7 | –
Cc1csc(NC(=O)CSc2nc(C)cs2)n1 | – | ·
CN(C)S(=O)(=O)c1ccc(NC(=S)NC(=O)c2ccc(Br)o2)cc1 | 2.4 | –
Cn1cccc1/C=C1\SC(=S)N(NC(=O)c2ccc(F)cc2)C1=O | – | –
CN1C/C(=C/c2cccnc2)C(=O)/C(=C/c2cccnc2)C1 | -3.5 | –
CC(=O)c1ccc(OC(=O)c2cc3ccccc3oc2=O)cc1 | – | –
COc1cc(OC)c(NC(=O)/C=C/C(=O)O)cc1Cl | · | –
O=C(N/N=C/c1c(O)n(Cc2ccccc2)c(=O)c2ccccc12)c1cccnc1 | -4.4 | –
CCCCNC(=O)c1cc2cc(CC)ccc2[nH]1 | – | –
SMILES | ROMK primary | Calb biofilm kill
CCn1c(SCC(N)=O)nc2sc3c(c2c1=O)CCN(C)C3 | · | –
Cc1ccc(NC(=O)c2cc(-c3ccccc3)nn2-c2ccccc2)cc1 | – | –
CC1=C/C(=N\NC(=S)Nc2cccnc2)CC(C)(C)C1 | 3 | –
CCOC(=O)C1CCCN(C(=O)CN2C(=O)/C(=C/c3ccc(OC)cc3)Oc3ccccc32)C1 (configuration not stated) | – | –
O=C1ON=C(c2ccccc2)/C1=C\c1ccco1 | · | –
CC(C)Cn1c(=O)c2ccccc2n2c(SCC(=O)N3c4ccccc4CC3C)nnc12 (configuration not stated) | – | –
O=S(=O)(NCC1CCCO1)c1ccc(-c2ccc(Cl)cc2)cc1 (configuration not stated) | – | –
CCC(C)(C)C1CCC(=NNC(=S)Nc2cccnc2)CC1 (configuration not stated) | – | –
[O-]/[N+](=C/c1ccc(F)cc1)c1ccccc1 | – | ·
O=C(O)c1cccc(N2C(=O)/C(=C/c3ccc(SCc4ccc(Cl)cc4)o3)SC2=S)c1 | -4.23 | –
CNCCCC1Sc2ccccc2Oc2ccccc21 (configuration not stated) | -3.68 | –
CCN(CC)C1=C(Cl)C(=O)C(Cl)C12OCCO2 (configuration not stated) | · | –
CSc1nsc2nc(=O)c(/C=C3\C=Nc4ccccc43)c(N)n12 | 2.07 | –
O=C(COc1cc(Cl)c(Cl)cc1Cl)Nc1ccc([N+](=O)[O-])cc1Cl | · | –
COc1ccc(-c2nnc(SCC(=O)N3CCCc4ccccc43)o2)cc1OC | – | ·
CCOC(=O)c1ccc(N2C(=O)c3n[nH]c(-c4ccco4)c3C2c2cccc([N+](=O)[O-])c2)cc1 (configuration not stated) | – | –
COc1ccc(/C=C(\C#N)C(=O)Nc2cccnc2)cc1 | – | –
Cc1ccc(S(=O)(=O)N2CCCCC2)cc1NC(=O)COC(=O)Cc1ccc(Cl)cc1 | – | –
Cc1cccc(OCC(O)Cn2c(=N)n(Cc3ccccc3)c3ccccc32)c1 (configuration not stated) | · | –
CCc1ccc(NC(=O)CSc2nc3ccccc3c(=O)n2CCCN2CCC(C)CC2)cc1 | – | –
CSc1nc(-c2ccccc2)[nH]c(=S)c1C(C)=O | 4.73 | ·
CCOc1ccc(OCCOCCOc2ccccc2Cl)cc1 | – | –
CCOC(=O)Cc1ccc(NC(=O)c2ccccc2Br)cc1 | – | –
Cc1ccc(-c2cc3cccc[n+]3cc2-c2ccc(C)cc2)cc1 | · | –
Cc1cccc(NC(=O)CC2C(=O)NC3CCCCC3N2C(=O)c2ccccc2Cl)c1 (configuration not stated) | · | –
SMILES | ROMK primary | Calb biofilm kill
COc1ccccc1OCC(=O)NCCSCc1cccc(Cl)c1 | · | –
COc1ccc(/C=C/C(=O)N2CCN(c3ccccn3)CC2)c2ccccc12 | – | –
COc1ccc(-c2csc3ncnc(Cl)c23)cc1 | – | –
CCC1CCCCN1C(=O)CSc1nnc(CNC(=O)COc2ccc(Cl)cc2)o1 (configuration not stated) | – | ·
CCC(C)(C)NC(=S)Nc1ccccc1C | – | –
CC(C)N(Cc1ccccc1)C(=S)NC(=O)C1(C)CC1(Cl)Cl (configuration not stated) | 5.1 | –
CCN(C(=O)CSc1nnc(C)n1-c1ccccc1)C1CCS(=O)(=O)C1 (configuration not stated) | – | –
NC(=S)N/N=C1/CCSc2ccc3ccccc3c21 | -3.19 | –
CC(=O)Nc1nc(-c2ccc(Cl)cc2)ns1 | – | –
CC(C)(CO)NCc1ccccc1OCC(=O)Nc1ccccc1 | – | ·
O=C(N/N=C/c1sc2ccccc2c1O)c1cccc2ccccc12 | – | –
O=C(Nc1nnc(-c2ccccc2)o1)c1ccc(Cl)cc1 | 9.99 | ·
Cc1ccc(N=Cc2cc3c(cc2O)OC(N)=C(C#N)C3c2ccccc2)cc1 (configuration not stated) | · | –
N#Cc1c2ccc(O)cc2n2ccccc12 | -4.72 | –
Cc1ccc(S(=O)(=O)NCc2ccc(C(=O)NCCCN3CCC(Cc4ccccc4)CC3)cc2)cc1 | – | –
COc1ccc(/C=C2\SC(=S)N(CC(=O)N3CCN(C)CC3)C2=O)cc1 | · | –
Cc1cc(C)c(S(=O)(=O)/N=C2/C=C(Sc3ncn[nH]3)C(=O)c3ccccc32)cc1C | -4.9 | –
CCOC(=O)c1cccc(NC(=S)NCc2ccc(C)cc2)c1 | – | –
O=C(NC(=S)NC1CCCC1)c1ccccc1Br | – | –
CCN(CC)CCCN(C(=O)Cn1nnc(-c2ccc(OC)c(OC)c2)n1)C(C(=O)NC(C)(C)C)c1ccc(F)cc1 (configuration not stated) | – | –
Cc1cc(=O)[nH]c(SCc2cccc(Br)c2)n1 | – | ·
COc1ccccc1NC(=O)c1ccccc1NS(=O)(=O)c1cccs1 | – | –
CN1CC=C2C(C#N)=C(N)C(C#N)(C#N)[C@H](c3cccs3)[C@H]2C1 | – | –
CCOC(=O)CNC(=O)c1cn(CC(C)C)c(=O)c2cc(OC)c(OC)cc12 | – | –
Cc1cc(Cl)ccc1NC(=O)CCC(=O)N/N=C/c1cc([N+](=O)[O-])ccc1O | – | –
C/C(=N\O)C(=O)NCCCn1ccnc1 | 2.1 | –
Cc1cccc(C)c1-n1c(C)cc(/C=N/NC(=O)CSc2ncccn2)c1C | · | –
CC1=C(C#N)C(=O)N(C2CCS(=O)(=O)C2)C(=O)/C1=C\c1ccco1 (configuration not stated) | -2.91 | –
